{"data": "Results from different studies", "ABL1 F317L non-phosphorylated": "Tyrosine-protein kinase ABL1, non-phosphorylated (ABL1, Homo sapiens, UniProt P00519, F317L)", "ABL1 T315I": "Tyrosine-protein kinase ABL1 (ABL1, Homo sapiens, UniProt P00519, T315I)", "ABL1 T315I phosphorylated": "Tyrosine-protein kinase ABL1, phosphorylated (ABL1, Homo sapiens, UniProt P00519, T315I)", "ABL1 E255K phosphorylated": "Tyrosine-protein kinase ABL1, phosphorylated (ABL1, Homo sapiens, UniProt P00519, E255K)", "ABL1 Y253F": "Tyrosine-protein kinase ABL1 (ABL1, Homo sapiens, UniProt P00519, Y253F)", "ABL1 M351T phosphorylated": "Tyrosine-protein kinase ABL1, phosphorylated (ABL1, Homo sapiens, UniProt P00519, M351T)", "note": "Each line is one published result; the experiments were not run side by side."}
{"Structure (SMILES)": "O=C(Nc1c[nH]nc1C(=O)NC1CCNCC1)c1cc(F)cc(F)c1", "target": "Tyrosine-protein kinase ABL1, non-phosphorylated (ABL1, Homo sapiens, UniProt P00519, H396P)", "effect on": "binding", "technique": "competition with immobilised ligand", "concentration": "1 µM", "remaining binding [%]": 90}
{"Structure (SMILES)": "C[C@@H]1CN(c2cc(-c3nn(C)c4ccc(OC5(C)CC5)cc34)ncn2)C[C@H](C)O1", "target": "Tyrosine-protein kinase ABL1, phosphorylated (ABL1, Homo sapiens, UniProt P00519, F317I)", "effect on": "binding", "concentration": "1 µM", "remaining binding [%]": 75}
{"Structure (SMILES)": "O=C(NCC1CCOCC1)c1n[nH]cc1NC(=O)c1c(F)cccc1F", "target": "ABL1 F317L non-phosphorylated", "effect on": "binding", "technique": "competition with immobilised ligand", "concentration": "1 µM", "remaining binding [%]": 88}
{"Structure (SMILES)": "O=C(c1ccc(Nc2nccc(-c3cc4ccccc4s3)n2)cc1)N1CCC(N2CCCC2)CC1", "target": "Tyrosine-protein kinase ABL1, phosphorylated (ABL1, Homo sapiens, UniProt P00519, Y253F)", "effect on": "binding", "technique": "competition with immobilised ligand", "concentration": "1 µM", "remaining binding [%]": 6.2}
{"Structure (SMILES)": "COc1ncc2cc3ccccc3nc2c1C#N", "target": "Tyrosine-protein kinase ABL1, non-phosphorylated (ABL1, Homo sapiens, UniProt P00519, T315I)", "effect on": "cell-free assay", "technique": "competition with immobilised ligand", "concentration": "5 µM", "remaining binding [%]": 100}
{"Structure (SMILES)": "CC1CCCN1c1nccc(-c2cnn3ncccc23)n1 (stereo not shown)", "target": "ABL1 T315I", "effect on": "binding", "concentration": "1 µM", "remaining binding [%]": 100}
{"Structure (SMILES)": "O=C(NCc1ncc(C(F)(F)F)cc1Cl)c1ccc2c(c1)C1(CCS(=O)(=O)CC1)[C@H](C1CC1)N2S(=O)(=O)c1ccc(F)cc1", "target": "Tyrosine-protein kinase ABL1, phosphorylated (ABL1, Homo sapiens, UniProt P00519, Q252H)", "effect on": "cell-free assay", "technique": "competition with immobilised ligand", "concentration": "1 µM", "remaining binding [%]": 70}
{"Structure (SMILES)": "O=C(NCCCN1CCOCC1)c1ccc(Nc2ncc(Cl)c(-c3ccc(Cl)s3)n2)cc1", "target": "Tyrosine-protein kinase ABL1, phosphorylated (ABL1, Homo sapiens, UniProt P00519, H396P)", "effect on": "binding", "technique": "competition with immobilised ligand", "concentration": "1 µM", "remaining binding [%]": 32}
{"Structure (SMILES)": "COCCOc1nc(-c2ccc(Cl)nc2)nc2c1CN(C(=O)c1ncn3ccccc13)CC2", "target": "ABL1 T315I phosphorylated", "effect on": "cell-free assay", "technique": "competition with immobilised ligand", "concentration": "0.1 µM", "remaining binding [%]": 100}
{"Structure (SMILES)": "COc1cnc(Nc2cccc(S(N)(=O)=O)c2)nc1N1CCN(c2ccccc2)C(=O)C1", "target": "ABL1 E255K phosphorylated", "effect on": "binding", "technique": "competition with immobilised ligand", "concentration": "1 µM", "remaining binding [%]": 86}
{"Structure (SMILES)": "CN(C)c1nccc(-c2cnn3ncccc23)n1", "target": "ABL1 Y253F", "effect on": "binding", "concentration": "1 µM", "remaining binding [%]": 86}
{"Structure (SMILES)": "COc1cnc(Nc2cccc(S(N)(=O)=O)c2)nc1N1CCN(c2ccccc2)CC1", "target": "ABL1 F317L non-phosphorylated", "effect on": "binding", "technique": "competition with immobilised ligand", "concentration": "1 µM", "remaining binding [%]": 95}
{"Structure (SMILES)": "N[C@@H]1CCN(c2nccc(-c3cnn4ncccc34)n2)C1", "target": "ABL1 T315I", "effect on": "binding", "concentration": "1 µM", "remaining binding [%]": 95}
{"Structure (SMILES)": "C=CC(=O)N1CCC(C(=O)NCC(=O)N2CCN(c3nc(-c4cnc(N)nc4C(F)F)nc(N4CCOCC4)n3)CC2)CC1", "target": "Tyrosine-protein kinase ABL1, non-phosphorylated (ABL1, Homo sapiens, UniProt P00519, F317I)", "effect on": "binding", "technique": "competition with immobilised ligand", "concentration": "1 µM", "remaining binding [%]": 100}
{"Structure (SMILES)": "O=C(O)[C@H]1[C@H](Cn2nnc3ccccc3c2=O)CC[C@@H]1C(=O)c1ccc(OCCC2CCOCC2)cc1", "target": "Tyrosine-protein kinase ABL1, non-phosphorylated (ABL1, Homo sapiens, UniProt P00519)", "effect on": "cell-free assay", "technique": "competition with immobilised ligand", "concentration": "1 µM", "remaining binding [%]": 80}
{"Structure (SMILES)": "O=C(c1ccc(Nc2ncc(Cl)c(-c3cc4ccccc4s3)n2)cc1)N1CCC(N2CCCC2)CC1", "target": "ABL1 E255K phosphorylated", "effect on": "binding", "technique": "competition with immobilised ligand", "concentration": "1 µM", "remaining binding [%]": 13}
{"Structure (SMILES)": "CC(=O)C1=C(C)N(c2cccc(C(F)(F)F)c2)C(=O)N[C@@H]1c1ccc(C#N)nc1", "target": "ABL1 T315I phosphorylated", "effect on": "cell-free assay", "technique": "competition with immobilised ligand", "concentration": "1 µM", "remaining binding [%]": 96.9}
{"Structure (SMILES)": "CN(c1nccc(-c2cnn3ncccc23)n1)C1CC1", "target": "ABL1 Y253F", "effect on": "binding", "concentration": "1 µM", "remaining binding [%]": 100}
{"Structure (SMILES)": "Nc1c(C(=O)NCc2ccc(C(=O)NCCCC3CCCCC3)cc2)cnn1-c1ccccc1", "target": "Tyrosine-protein kinase ABL1, non-phosphorylated (ABL1, Homo sapiens, UniProt P00519, Q252H)", "effect on": "cell-free assay", "technique": "competition with immobilised ligand", "concentration": "0.1 µM", "remaining binding [%]": 87}
{"Structure (SMILES)": "O=C(c1ccc(Nc2ncc(Cl)c(-c3ccc(Cl)s3)n2)cc1)N1CCC(N2CCCC2)CC1", "target": "ABL1 M351T phosphorylated", "effect on": "binding", "technique": "competition with immobilised ligand", "concentration": "1 µM", "remaining binding [%]": 4.7}
{"Structure (SMILES)": "CN(c1ccnc(CNc2nc(Nc3ccc4c(c3)CC(=O)N4)ncc2C(F)(F)F)n1)S(C)(=O)=O", "target": "ABL1 M351T phosphorylated", "effect on": "cell-free assay", "technique": "competition with immobilised ligand", "concentration": "1 µM", "remaining binding [%]": 62}
{"Structure (SMILES)": "CCN1CCN(Cc2ccc(C(=O)Nc3ccc(C)c(Oc4ccc5c(c4)CC(=O)N5)c3)cc2C(F)(F)F)CC1", "target": "ABL1 F317L non-phosphorylated", "effect on": "binding", "technique": "competition with immobilised ligand", "concentration": "1 µM", "remaining binding [%]": 2.9}
